Source: PMC3282045 (Biochemistry, 2012)

T1: chicken sulfite oxidase (CSO, recombinant chicken SO) (Gallus gallus, UniProt P07850)
T1 sequence (P07850 1-459): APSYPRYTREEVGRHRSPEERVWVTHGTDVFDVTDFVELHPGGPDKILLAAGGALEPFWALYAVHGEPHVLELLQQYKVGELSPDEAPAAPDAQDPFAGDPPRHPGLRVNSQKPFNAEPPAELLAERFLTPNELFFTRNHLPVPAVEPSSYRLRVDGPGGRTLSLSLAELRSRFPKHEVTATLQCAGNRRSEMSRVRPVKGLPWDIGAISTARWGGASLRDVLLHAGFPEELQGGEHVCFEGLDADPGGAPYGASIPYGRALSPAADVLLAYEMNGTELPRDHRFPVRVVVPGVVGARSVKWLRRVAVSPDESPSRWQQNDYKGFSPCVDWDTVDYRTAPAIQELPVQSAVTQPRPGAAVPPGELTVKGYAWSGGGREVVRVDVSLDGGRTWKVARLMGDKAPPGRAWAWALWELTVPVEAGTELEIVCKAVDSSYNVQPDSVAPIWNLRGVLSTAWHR

T2: human sulfite oxidase (HSO, human SO) (Homo sapiens, UniProt P51687, R529Q)
T2 sequence (P51687 80-545 R529Q): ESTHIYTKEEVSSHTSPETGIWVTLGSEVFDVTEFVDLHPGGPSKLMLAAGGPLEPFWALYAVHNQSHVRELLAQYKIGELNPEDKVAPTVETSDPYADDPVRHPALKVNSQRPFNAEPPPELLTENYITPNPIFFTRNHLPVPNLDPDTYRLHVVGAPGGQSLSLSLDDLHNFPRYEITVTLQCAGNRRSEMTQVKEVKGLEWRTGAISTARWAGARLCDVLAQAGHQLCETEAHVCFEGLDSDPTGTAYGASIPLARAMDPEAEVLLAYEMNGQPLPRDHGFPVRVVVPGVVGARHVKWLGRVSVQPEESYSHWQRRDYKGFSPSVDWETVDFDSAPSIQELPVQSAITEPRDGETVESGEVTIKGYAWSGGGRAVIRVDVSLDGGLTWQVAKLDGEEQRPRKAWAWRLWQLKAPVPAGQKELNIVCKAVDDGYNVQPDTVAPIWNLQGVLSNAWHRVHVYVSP

T3: human sulfite oxidase (HSO, human SO) (Homo sapiens, UniProt P51687, R529M)
T3 sequence (P51687 80-545 R529M): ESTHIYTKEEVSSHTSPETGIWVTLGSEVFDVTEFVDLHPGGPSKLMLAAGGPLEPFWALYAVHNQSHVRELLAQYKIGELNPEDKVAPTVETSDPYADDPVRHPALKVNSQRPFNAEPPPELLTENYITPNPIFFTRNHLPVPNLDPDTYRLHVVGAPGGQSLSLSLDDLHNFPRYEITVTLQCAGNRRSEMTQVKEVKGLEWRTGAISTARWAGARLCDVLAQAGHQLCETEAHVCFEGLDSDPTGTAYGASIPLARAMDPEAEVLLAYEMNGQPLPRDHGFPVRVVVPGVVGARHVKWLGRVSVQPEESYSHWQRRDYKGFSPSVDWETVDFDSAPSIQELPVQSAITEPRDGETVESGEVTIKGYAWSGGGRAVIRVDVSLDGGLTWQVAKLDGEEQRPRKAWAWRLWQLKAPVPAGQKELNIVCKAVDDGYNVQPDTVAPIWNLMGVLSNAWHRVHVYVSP

T4: human sulfite oxidase (HSO, human SO) (Homo sapiens, UniProt P51687)
T4 sequence (P51687 80-545): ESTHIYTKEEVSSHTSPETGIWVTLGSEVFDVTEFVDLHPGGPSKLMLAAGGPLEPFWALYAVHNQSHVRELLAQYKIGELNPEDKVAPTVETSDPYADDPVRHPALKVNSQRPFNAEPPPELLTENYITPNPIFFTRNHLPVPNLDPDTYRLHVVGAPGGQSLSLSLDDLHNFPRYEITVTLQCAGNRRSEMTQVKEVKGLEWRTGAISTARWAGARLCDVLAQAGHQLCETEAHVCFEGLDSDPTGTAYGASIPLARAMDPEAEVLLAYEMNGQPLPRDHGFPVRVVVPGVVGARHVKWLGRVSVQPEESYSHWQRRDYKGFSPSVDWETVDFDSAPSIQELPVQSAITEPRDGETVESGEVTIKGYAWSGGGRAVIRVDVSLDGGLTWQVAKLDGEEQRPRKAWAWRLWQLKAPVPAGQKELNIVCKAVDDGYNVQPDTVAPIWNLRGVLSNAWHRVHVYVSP


How the values were obtained:
[1] = molecular target: T1, chicken sulfite oxidase (CSO, recombinant chicken SO); experiment: steady-state cytochrome c reduction at […] nm; type: biochemical; details: read-out: Km^sulfite; pH 8.5, 25 °C, horse heart cyt c
[2] = molecular target: T2, human sulfite oxidase (HSO, human SO); experiment: stopped-flow heme reduction; type: biochemical; details: read-out: Kd^sulfite; pH 8.5, 25 °C, anaerobic, no cyt c
Method in brief: (§1)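 Recombinant enzyme expressed in E. coli TP1000 and purified. Anaerobic stopped-flow at 25 °C (dead-time <1.5 ms, 10 mm path), with argon-sparged solutions prepared in an anaerobic chamber. Enzyme at 0.3–0.8 μM was mixed with varied sulfite, no cyt c. Heme Soret change followed at 425 or 430 nm. Traces were fitted to single or double exponentials for kobs, then kobs versus sulfite fitted hyperbolically for kred and Kd.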

[3] = molecular target: T3, human sulfite oxidase (HSO, human SO); experiment: stopped-flow heme reduction; type: biochemical; details: read-out: Kd^sulfite; pH 8.5, 25 °C, anaerobic, no cyt c
Method in brief: as §1

[4] = molecular target: T4, human sulfite oxidase (HSO, human SO); experiment: stopped-flow heme reduction; type: biochemical; details: read-out: Kd^sulfite; pH 8.5, 25 °C, anaerobic, no cyt c
Method in brief: as §1

purified protein [5] = substrate: O=S(O)O; experiment: purified protein; type: biochemical, Homo sapiens; details: pH 8.5, 25 °C, horse heart cyt c
purified protein [6] = substrate: O=[N+]([O-])O; experiment: purified protein; type: biochemical, Homo sapiens; details: pH 8.5, 25 °C, anaerobic, dithionite-reduced methyl viologen

Km [1] [µM] | Kd [2] [µM] | Kd [3] [µM] | Kd [4] [µM] | Molecule | Km (purified protein [5]) [µM] | kcat (purified protein [5]) [s⁻¹] | Km (purified protein [6]) [µM] | kcat (purified protein [6]) [s⁻¹]
8.53 | 227 | 73.4 | 6.72 | O=S(O)O [sulfite] | – | – | – | –
– | – | – | – | human sulfite oxidase (HSO, human SO) (Homo sapiens; V531M) (protein) ESTHIYTKEEVSSHTSPETGIWVTLGSEVFDVTEFVDLHPGGPSKLMLAAGGPLEPFWALYAVHNQSHVRELLAQYKIGELNPEDKVAPTVETSDPYADDPVRHPALKVNSQRPFNAEPPPELLTENYITPNPIFFTRNHLPVPNLDPDTYRLHVVGAPGGQSLSLSLDDLHNFPRYEITVTLQCAGNRRSEMTQVKEVKGLEWRTGAISTARWAGARLCDVLAQAGHQLCETEAHVCFEGLDSDPTGTAYGASIPLARAMDPEAEVLLAYEMNGQPLPRDHGFPVRVVVPGVVGARHVKWLGRVSVQPEESYSHWQRRDYKGFSPSVDWETVDFDSAPSIQELPVQSAITEPRDGETVESGEVTIKGYAWSGGGRAVIRVDVSLDGGLTWQVAKLDGEEQRPRKAWAWRLWQLKAPVPAGQKELNIVCKAVDDGYNVQPDTVAPIWNLRGMLSNAWHRVHVYVSP | 3.54 | 15.8 | – | –
– | – | – | – | human sulfite oxidase (HSO, human SO) (Homo sapiens; Y400N) (protein) ESTHIYTKEEVSSHTSPETGIWVTLGSEVFDVTEFVDLHPGGPSKLMLAAGGPLEPFWALYAVHNQSHVRELLAQYKIGELNPEDKVAPTVETSDPYADDPVRHPALKVNSQRPFNAEPPPELLTENYITPNPIFFTRNHLPVPNLDPDTYRLHVVGAPGGQSLSLSLDDLHNFPRYEITVTLQCAGNRRSEMTQVKEVKGLEWRTGAISTARWAGARLCDVLAQAGHQLCETEAHVCFEGLDSDPTGTAYGASIPLARAMDPEAEVLLAYEMNGQPLPRDHGFPVRVVVPGVVGARHVKWLGRVSVQPEESYSHWQRRDNKGFSPSVDWETVDFDSAPSIQELPVQSAITEPRDGETVESGEVTIKGYAWSGGGRAVIRVDVSLDGGLTWQVAKLDGEEQRPRKAWAWRLWQLKAPVPAGQKELNIVCKAVDDGYNVQPDTVAPIWNLRGVLSNAWHRVHVYVSP | 850 | 16.91 | – | –
– | – | – | – | human sulfite oxidase (HSO, human SO) (Homo sapiens) (protein) ESTHIYTKEEVSSHTSPETGIWVTLGSEVFDVTEFVDLHPGGPSKLMLAAGGPLEPFWALYAVHNQSHVRELLAQYKIGELNPEDKVAPTVETSDPYADDPVRHPALKVNSQRPFNAEPPPELLTENYITPNPIFFTRNHLPVPNLDPDTYRLHVVGAPGGQSLSLSLDDLHNFPRYEITVTLQCAGNRRSEMTQVKEVKGLEWRTGAISTARWAGARLCDVLAQAGHQLCETEAHVCFEGLDSDPTGTAYGASIPLARAMDPEAEVLLAYEMNGQPLPRDHGFPVRVVVPGVVGARHVKWLGRVSVQPEESYSHWQRRDYKGFSPSVDWETVDFDSAPSIQELPVQSAITEPRDGETVESGEVTIKGYAWSGGGRAVIRVDVSLDGGLTWQVAKLDGEEQRPRKAWAWRLWQLKAPVPAGQKELNIVCKAVDDGYNVQPDTVAPIWNLRGVLSNAWHRVHVYVSP | 8.25 | 26.9 | 43000 | < 0.1
– | – | – | – | human sulfite oxidase (HSO, human SO) (Homo sapiens; R529M/Y400N) (protein) ESTHIYTKEEVSSHTSPETGIWVTLGSEVFDVTEFVDLHPGGPSKLMLAAGGPLEPFWALYAVHNQSHVRELLAQYKIGELNPEDKVAPTVETSDPYADDPVRHPALKVNSQRPFNAEPPPELLTENYITPNPIFFTRNHLPVPNLDPDTYRLHVVGAPGGQSLSLSLDDLHNFPRYEITVTLQCAGNRRSEMTQVKEVKGLEWRTGAISTARWAGARLCDVLAQAGHQLCETEAHVCFEGLDSDPTGTAYGASIPLARAMDPEAEVLLAYEMNGQPLPRDHGFPVRVVVPGVVGARHVKWLGRVSVQPEESYSHWQRRDNKGFSPSVDWETVDFDSAPSIQELPVQSAITEPRDGETVESGEVTIKGYAWSGGGRAVIRVDVSLDGGLTWQVAKLDGEEQRPRKAWAWRLWQLKAPVPAGQKELNIVCKAVDDGYNVQPDTVAPIWNLMGVLSNAWHRVHVYVSP | 42990 | 1.42 | – | –
